Legend:
[1] = test system: Rattus norvegicus; test: In vivo minimal effective dose for anticonflict activity by intraperitoneal administration in rats by the Vogel conflict procedure.; assay type: functional; details: ip, read-out: MED
Summary of the method: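 Male Wistar rats deprived of food 24 h and water 48 h; 10 per dose given compound ip in 0.5% methocel (4 mL/kg) 30 min before test. After 15 s free drinking of sweetened milk, 0.3 mA shocks were delivered through the spout in alternating 5-s on/off cycles over 5 min; shocks counted.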

[2] = test system: Mus musculus; test: Anticonvulsant activity against prevention of tonic extensor seizures in 50% mice in the presence of metrazole (ip administration); assay type: functional
[3] = molecular target: GABA-A receptor; anion channel (Rattus norvegicus) (UniProt O09028+P15431+P18506+P18508+P19969+P20236+P23574+P23576+P28471+P28473+P30191+P62813+P63079+P63138+Q91ZM7+Q9ES14); test: Relative binding to GABA-A central benzodiazepine receptor in the presence and absence of 10e-4 M GABA (GABA shift); assay type: protein-complex assay
Summary of the method: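 Rat forebrain membranes incubated in triplicate with 0.4 nM [3H]flunitrazepam and varying ligand concentrations, with or without 0.1 mM GABA, 20 min at 37 °C. Specific binding: total minus binding with 1 μM unlabelled clonazepam. The ratio compares displacement curves obtained without versus with GABA.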

[4] = molecular target: GABA-A receptor; anion channel; test: In vitro binding affinity against benzodiazepine receptor using [3H]diazepam as radioligand; assay type: protein-complex assay
[5] = Lethal dose analysed when administered intraperitoneally; assay type: toxicity, organism-based; details: mouse, in vivo, ip
Summary of the method: (§1)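 Acute toxicity was tested in male CD1 mice in groups of three per dose. Compounds were dispersed in 0.5% methocel and given ip at 10 mL/kg.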

[6] = test system: Mus musculus; test: Anticonvulsant activity against prevention of tonic extensor seizures in 50% mice in the presence of bicuculline (ip administration); assay type: functional
Summary of the method: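 Male CD1 mice, 10 per dose, given test compound ip in 0.5% methocel (10 mL/kg). Bicuculline, 2 mg/kg sc in aqueous solution, given 30 min later, following the metrazol protocol. ED50 is the dose preventing tonic extensor seizures in 50% of mice, obtained by Finney probit analysis with 95% confidence limits.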

[7] = test system: Mus musculus; test: Anticonvulsant activity against prevention of tonic extensor seizures in 50% mice in the presence of metrazole (ip administration); 0.11-0.28; assay type: functional
[8] = test system: Mus musculus; test: Anticonvulsant activity against prevention of tonic extensor seizures in 50% mice in the presence of bicuculline (ip administration); 0.13-0.25; assay type: functional
[9] = Lethal dose analysed in mice when administered intraperitoneally; assay type: toxicity, organism-based; details: mouse, in vivo, ip; summary of the method: as §1

| Compound | minimal effective dose [1] | ED50 [2] | GABA ratio [3] | Ki [4] | LD50 [5] | ED50 [6] | ED50 [7] | ED50 [8] | LD50 [9] |
| --- | --- | --- | --- | --- | --- | --- | --- | --- | --- |
| COCCN(CCOC)c1nc2cc(-c3ccc(OC)cc3)nnc2c2ccccc12 | 10 mg/kg | > 100 mg/kg | 2 | 1180 nM | > 600 mg/kg | > 100 mg/kg | – | – | – |
| CN(C)c1nc2cc(-c3ccc(Cl)cc3)nnc2c2ccccc12 | – | – | – | 9300 nM | – | – | – | – | – |
| COc1ccc(-c2cc3nc(N4CCC4)c4ccccc4c3nn2)cc1 | 30 mg/kg | > 100 mg/kg | – | 69.6 nM | 600 mg/kg | > 100 mg/kg | – | – | – |
| CC(C)Oc1nc2cc(-c3ccccc3)nnc2c2ccccc12 | – | – | – | 1900 nM | – | – | – | – | – |
| CCOc1nc2cc(-c3ccccc3)nnc2c2ccccc12 | – | – | – | 1500 nM | – | – | – | – | – |
| COc1ccc(-c2cc3nc(N4CCCC4)c4ccccc4c3nn2)cc1 | 20 mg/kg | > 100 mg/kg | – | 18.7 nM | > 600 mg/kg | > 100 mg/kg | – | – | – |
| Oc1nc2cc(-c3ccccc3)nnc2c2ccccc12 | – | – | – | 1700 nM | – | – | – | – | – |
| Clc1nc2cc(-c3ccccc3)nnc2c2ccccc12 | – | – | – | 6200 nM | – | – | – | – | – |
| c1ccc(-c2cc3nc(N4CCOCC4)c4ccccc4c3nn2)cc1 | 15 mg/kg | > 50 mg/kg | 1.4 | 152 nM | 200 mg/kg | > 50 mg/kg | – | – | – |
| COc1ccc(-c2cc3nc(N(C)CC(C)O)c4ccccc4c3nn2)cc1 (centres undefined) | 30 mg/kg | > 100 mg/kg | 1.4 | 221 nM | > 600 mg/kg | > 100 mg/kg | – | – | – |
| COc1ccc(-c2cc3nc(N4CCCCC4)c4ccccc4c3nn2)cc1 | 10 mg/kg | > 100 mg/kg | – | 658 nM | > 600 mg/kg | > 100 mg/kg | – | – | – |
| COc1ccc(-c2cc3nc(N(C)C)c4ccccc4c3nn2)cc1 | 10 mg/kg | > 100 mg/kg | 1.7 | 63.3 nM | > 600 mg/kg | > 100 mg/kg | – | – | – |
| CN1CCN=C(c2ccccc2)c2cc(Cl)ccc21 [MEDAZEPAM] | – | – | 1.9 | 528 nM | – | – | – | – | – |
| c1ccc(-c2cc3nc(N4CCCC4)c4ccccc4c3nn2)cc1 | 5 mg/kg | > 50 mg/kg | 1.6 | 11.4 nM | 300 mg/kg | > 50 mg/kg | – | – | – |
| CN(C)c1nc2cc(-c3ccccc3)nnc2c2ccccc12 | 10 mg/kg | > 100 mg/kg | 1.2 | 28.4 nM | > 600 mg/kg | > 100 mg/kg | – | – | – |
| CN1C(=O)CN=C(c2ccccc2)c2cc(Cl)ccc21 [DIAZEPAM] | 0.5 mg/kg | – | – | – | – | – | 0.2% | 0.18% | – |
| c1ccc(-c2cc3ncc4ccccc4c3nn2)cc1 | – | – | – | 4000 nM | – | – | – | – | – |
| Cc1cc2nc(N3CCCC3)c3ccccc3c2nn1 | 20 mg/kg | > 50 mg/kg | 1 | 245 nM | – | > 50 mg/kg | – | – | 200 mg/kg |
| Cc1nnc2ccc(-c3cccc(C(F)(F)F)c3)nn12 [CI-218872] | – | – | – | 198 nM | – | – | – | – | – |
| COc1ccc(-c2cc3nc(N4CCOCC4)c4ccccc4c3nn2)cc1 | 30 mg/kg | > 100 mg/kg | – | 402 nM | > 600 mg/kg | > 100 mg/kg | – | – | – |
| COCCN(CCOC)c1nc2cc(-c3ccc(Cl)cc3)nnc2c2ccccc12 | – | – | – | 32500 nM | – | – | – | – | – |
| Clc1ccc(-c2cc3nc(N4CCCC4)c4ccccc4c3nn2)cc1 | – | – | – | 3480 nM | – | – | – | – | – |
| CC(O)CN(C)c1nc2cc(-c3ccccc3)nnc2c2ccccc12 (centres undefined) | 30 mg/kg | > 50 mg/kg | 1.4 | 136 nM | 300 mg/kg | > 50 mg/kg | – | – | – |
| CCN(C)c1nc2cc(-c3ccccc3)nnc2c2ccccc12 | 10 mg/kg | > 50 mg/kg | 1.5 | 65.2 nM | 300 mg/kg | > 50 mg/kg | – | – | – |
| CC(O)CN(C)c1nc2cc(-c3ccc(Cl)cc3)nnc2c2ccccc12 (centres undefined) | – | – | – | 17800 nM | – | – | – | – | – |

From ChEMBL document CHEMBL1123044, “Benzodiazepine receptor binding and anticonflict activity in a series of 3,6-disubstituted pyridazino[4,3-c]isoquinolines devoid of anticonvulsant properties” (J Med Chem, 1985)
